Experimental data taken from ChEMBL document CHEMBL4265924, “Inhibitor for FcεRI expression on mast cell from Verbasucum thapsus L” (2018).
Active and inactive are the calls of the source. The calls are words filed in the database; no cut-off is given here.

How the values were obtained:
HMC1 [1] = experiment: Inhibition of FCepsilonRI expression in human HMC1 cells at 30 to 100 uM after 72 hrs by flow cytometric analysis; assay type: functional, cell-based
Procedure, shortened: (§1)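 HMC-1 human mast cells exposed to test sample for 72 h, then harvested and stained with anti-FcεRI α-chain antibody plus FITC-labelled secondary antibody; surface FcεRI read as FITC fluorescence by flow cytometry. Mean ± SD of triplicate experiments.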

HMC1 [2] = experiment: Inhibition of FCepsilonRI expression in human HMC1 cells at 30 uM after 72 hrs by flow cytometric analysis; assay type: functional; conditions: for inhibition (INH): in the assay text read “30 ug/mL” for “30 uM”; procedure, shortened: as §1
HMC1 [3] = experiment: Inhibition of FCepsilonRIbeta subunit mRNA expression in human HMC1 cells at 50 to 100 uM after 36 hrs by RT-PCR analysis
HMC1 [4] = experiment: Inhibition of FCepsilonRIgamma subunit mRNA expression in human HMC1 cells at 50 to 100 uM after 36 hrs by RT-PCR analysis; assay type: functional, cell-based
Procedure, shortened: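 After 36 h culture of HMC-1 cells with compound, total RNA extracted; mRNA of each FcεRI subunit measured by RT-PCR with ethidium bromide staining of products, normalized to g3pdh and compared with vehicle. Mean ± SD, triplicate experiments.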

With `COc1cc2ccc(=O)oc2c(O)c1OCC(O)C(C)(C)O` (stereo unspecified) the inhibition (HMC1 [1]) was “inactive”.
`COc1cc2ccc(=O)oc2c(OC)c1OCC(O)C(C)C` (stereo unspecified) was tested, and the inhibition (HMC1 [1]) was “Active”.
With `COc1cc2ccc(=O)oc2c(OC)c1OCC1OC1(C)C` (stereo unspecified) the inhibition (HMC1 [1]) was “Active”.
In the case of `COc1cc2ccc(=O)oc2c(OC)c1OCCC(C)(C)O`, the inhibition (HMC1 [1]) is reported as “Active”.
For `COc1cc2ccc(=O)oc2c(OC)c1OCCC(C)C`, the inhibition (HMC1 [1]) was “Active”.
In the case of `COc1cc2ccc(=O)oc2c(OC)c1OCC(O)C(C)(C)O` (racemic) [listing 1 of 2 here], the “inhibition (INH)” value (HMC1 [2]) is reported as 49%.
In the case of `COc1c(OCC(O)C(C)(C)O)c(O)cc2ccc(=O)oc12` (racemic), the inhibition (HMC1 [1]) is reported as “inactive”.
In the case of `COc1cc2ccc(=O)oc2c(OC)c1OCC(O)C(C)(C)O` (racemic) [listing 2 of 2 here], the inhibition (HMC1 [3]) is reported as “Active” and the inhibition (HMC1 [4]) is reported as “inactive”.
With `COc1cc2ccc(=O)oc2c(OC)c1OCC(O)C(C)(C)O` (single isomer, unassigned; enantiomer 1) the “inhibition (INH)” value (HMC1 [2]) was 45.1%.
`COc1cc2ccc(=O)oc2c(OC)c1OCC(O)C(C)(C)O` (stereo in doubt) showed an inhibition at 30 µM (HMC1 [2]; Homo sapiens, HMC1, 72 h) of 44.3%.
